Laboratory results taken from ChEMBL document CHEMBL5335771, “Thioxanthenone-based derivatives as multitarget therapeutic leads for Alzheimer's disease” (Eur J Med Chem, 2023).

Legend:
Cholinesterase = Cholinesterase (Equus caballus, UniProt P81908); assay: Inhibition of equine serum BChE using butyrylthiocholine iodide as substrate preincubated for 20 mins followed by substrate addition by DTNB reagent based Ellman's method; format: cell-free
[1] = Cytotoxicity against mouse brain Primary embryonic cortical cell assessed as cell death at 2.5 uM incubated for 3 hrs by propidium iodide dye based spectrofluorometric analysis relative to control; format: toxicity
Procedure, shortened: (§1)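 Primary cortical cultures from E16.5 mouse embryo brains, trypsinized, plated on poly-D-lysine, grown in Neurobasal with glutamine, glucose, 5% horse serum and B27; compounds added at 4 DIV. Propidium iodide 30 μM; baseline F1 read 1 h after PI; ex 530/em 645 nm. Fmax after digitonin permeabilization. % death = 100×(Fn−F1)/(Fmax−F1); mean of three independent experiments.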

[2] = Cytotoxicity against mouse brain Primary embryonic cortical cell assessed as cell death at 2.5 uM incubated for 5 hrs by propidium iodide dye based spectrofluorometric analysis relative to control; format: toxicity; procedure, shortened: as §1
[3] = Cytotoxicity against mouse brain Primary embryonic cortical cell assessed as cell death at 2.5 uM incubated for 24 hrs by propidium iodide dye based spectrofluorometric analysis relative to control; format: toxicity; procedure, shortened: as §1
[4] = Cytotoxicity against mouse brain Primary embryonic cortical cell assessed as cell death at 5 uM incubated for 1 hr by propidium iodide dye based spectrofluorometric analysis relative to control; format: toxicity; procedure, shortened: as §1
[5] = Cytotoxicity against mouse brain Primary embryonic cortical cell assessed as cell death at 5 uM incubated for 2 hrs by propidium iodide dye based spectrofluorometric analysis relative to control; format: toxicity; procedure, shortened: as §1
[6] = Cytotoxicity against mouse brain Primary embryonic cortical cell assessed as cell death at 5 uM incubated for 4 hrs by propidium iodide dye based spectrofluorometric analysis relative to control; format: toxicity; procedure, shortened: as §1
[7] = Cytotoxicity against mouse brain Primary embryonic cortical cell assessed as cell death at 5 uM incubated for 5 hrs by propidium iodide dye based spectrofluorometric analysis relative to control; format: toxicity; procedure, shortened: as §1
[8] = Cytotoxicity against mouse brain Primary embryonic cortical cell assessed as cell death at 10 uM incubated for 1 hr by propidium iodide dye based spectrofluorometric analysis relative to control; format: toxicity; procedure, shortened: as §1
[9] = Cytotoxicity against mouse brain Primary embryonic cortical cell assessed as cell death at 10 uM incubated for 5 hrs by propidium iodide dye based spectrofluorometric analysis relative to control; format: toxicity; procedure, shortened: as §1
[10] = Cytotoxicity against mouse brain Primary embryonic cortical cell assessed as cell death at 10 uM incubated for 6 hrs by propidium iodide dye based spectrofluorometric analysis relative to control; format: toxicity; procedure, shortened: as §1
[11] = Cytotoxicity against rat Primary cerebellar granule neuron assessed as cell viability at 10 uM relative to control; format: toxicity, cell-based, Cerebellar granule neurone; conditions: primary cerebellar granule neurons, read-out: Activity

Chain of Cholinesterase (P81908 whole entry): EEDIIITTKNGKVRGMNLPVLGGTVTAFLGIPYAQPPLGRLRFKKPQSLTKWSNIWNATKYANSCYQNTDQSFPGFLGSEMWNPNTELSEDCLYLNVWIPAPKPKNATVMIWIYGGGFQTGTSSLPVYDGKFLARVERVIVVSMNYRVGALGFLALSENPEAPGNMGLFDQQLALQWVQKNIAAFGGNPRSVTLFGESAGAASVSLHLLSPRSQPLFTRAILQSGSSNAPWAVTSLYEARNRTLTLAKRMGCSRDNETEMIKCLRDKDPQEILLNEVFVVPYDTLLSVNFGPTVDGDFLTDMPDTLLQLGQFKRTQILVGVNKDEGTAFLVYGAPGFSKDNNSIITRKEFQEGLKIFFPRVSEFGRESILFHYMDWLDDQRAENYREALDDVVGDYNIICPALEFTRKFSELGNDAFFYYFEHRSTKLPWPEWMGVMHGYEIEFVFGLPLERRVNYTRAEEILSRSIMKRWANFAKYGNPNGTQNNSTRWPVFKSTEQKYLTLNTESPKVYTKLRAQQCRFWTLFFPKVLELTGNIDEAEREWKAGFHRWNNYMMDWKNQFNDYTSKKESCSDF

Question: Which IC50 (Cholinesterase) does the source give for `COc1ccc2sc3c(C)ccc(NCCC4CCN(C)CC4)c3c(=O)c2c1` here?
Answer: Its IC50 is 0.96 µM.

Question: And the Activity [1]?
Answer: Its Activity is 8.5%.

Question: What about the Activity [2] of the same molecule?
Answer: Its Activity is 23.8%.

Question: What about the Activity [3] of the same molecule?
Answer: Its Activity is 76.2%.

Question: And the Activity [4]?
Answer: Its Activity is 1.6%.

Question: And the Activity [5]?
Answer: Its Activity is 7.6%.

Question: And the Activity [6]?
Answer: Its Activity is 25.8%.

Question: And the Activity [7]?
Answer: The Activity was 32.6%.

Question: And the Activity [8]?
Answer: Its Activity is 16.7%.

Question: What about the Activity [9] of the same molecule?
Answer: Its Activity is 54.4%.

Question: And the Activity [10]?
Answer: Its Activity is 55.7%.

Question: And the viability at 10 µM [11]?
Answer: The viability at 10 µM was 30%.
